Experimental data: ChEMBL document CHEMBL1154352, “Toll-like receptor 7 selective synthetic oligoribonucleotide agonists: synthesis and structure-activity relationship studies” (J Med Chem, 2009)
Active and inactive are the calls of the source. No cut-off for these calls is given here.

Key:
PBMC [1] = assay: Immunomodulatory activity in human PBMC assessed as induction of IL6 at 50 ug/ml after 24 hrs; assay type: functional, cell-based
Procedure, shortened: (§1)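 Human PBMCs plated at 5 × 10^6 cells/mL; compounds dissolved in PBS added at various concentrations, 37 °C for 24 h. Supernatant cytokines/chemokines quantified with human Luminex multiplex kit.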

Homo sapiens [2] = species on record: Homo sapiens; assay: Immunostimulatory activity in human mDC assessed as induction of IL6 at 100 ug/ml after 24 hrs; assay type: functional
Procedure, shortened: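 Human mDCs isolated from PBMCs by CD19+ B-cell depletion then BDCA1 positive selection; plated at 1 × 10^6 cells/mL, compounds in PBS, 37 °C for 24 h; supernatant cytokines by human Luminex multiplex. Representative of four independent experiments.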

Homo sapiens [3] = species on record: Homo sapiens; assay: Immunostimulatory activity in human pDC assessed as induction of IL6 at 100 ug/ml after 24 hrs; assay type: functional
Procedure, shortened: (§2)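 Human pDCs plated at 1 × 10^6 cells/mL; compounds in PBS added, 37 °C for 24 h; supernatant cytokines/chemokines by human Luminex multiplex kit.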

PBMC [4] = assay: Immunomodulatory activity in human PBMC assessed as induction of MCP1 at 50 ug/ml after 24 hrs; assay type: functional, cell-based; procedure, shortened: as §1
Homo sapiens [5] = species on record: Homo sapiens; assay: Immunostimulatory activity in human pDC assessed as induction of IFNalpha at 100 ug/ml after 24 hrs; assay type: functional; procedure, shortened: as §2
PBMC [6] = assay: Immunomodulatory activity in human PBMC assessed as induction of IL1-beta at 50 ug/ml after 24 hrs; assay type: functional, cell-based; procedure, shortened: as §1
PBMC [7] = assay: Immunomodulatory activity in human PBMC assessed as induction of TNFalpha at 100 ug/ml after 24 hrs; assay type: functional, cell-based; procedure, shortened: as §1
[8] = target: T1, Toll-like receptor 7 (Homo sapiens) (UniProt Q9NYK1); assay: Activation of human TLR7 expressed in HEK293XL assessed as fold induction of NF-kappaB activity at 50 ug/ml after 18 hrs by reporter gene assay relative to control
T1 sequence (whole entry): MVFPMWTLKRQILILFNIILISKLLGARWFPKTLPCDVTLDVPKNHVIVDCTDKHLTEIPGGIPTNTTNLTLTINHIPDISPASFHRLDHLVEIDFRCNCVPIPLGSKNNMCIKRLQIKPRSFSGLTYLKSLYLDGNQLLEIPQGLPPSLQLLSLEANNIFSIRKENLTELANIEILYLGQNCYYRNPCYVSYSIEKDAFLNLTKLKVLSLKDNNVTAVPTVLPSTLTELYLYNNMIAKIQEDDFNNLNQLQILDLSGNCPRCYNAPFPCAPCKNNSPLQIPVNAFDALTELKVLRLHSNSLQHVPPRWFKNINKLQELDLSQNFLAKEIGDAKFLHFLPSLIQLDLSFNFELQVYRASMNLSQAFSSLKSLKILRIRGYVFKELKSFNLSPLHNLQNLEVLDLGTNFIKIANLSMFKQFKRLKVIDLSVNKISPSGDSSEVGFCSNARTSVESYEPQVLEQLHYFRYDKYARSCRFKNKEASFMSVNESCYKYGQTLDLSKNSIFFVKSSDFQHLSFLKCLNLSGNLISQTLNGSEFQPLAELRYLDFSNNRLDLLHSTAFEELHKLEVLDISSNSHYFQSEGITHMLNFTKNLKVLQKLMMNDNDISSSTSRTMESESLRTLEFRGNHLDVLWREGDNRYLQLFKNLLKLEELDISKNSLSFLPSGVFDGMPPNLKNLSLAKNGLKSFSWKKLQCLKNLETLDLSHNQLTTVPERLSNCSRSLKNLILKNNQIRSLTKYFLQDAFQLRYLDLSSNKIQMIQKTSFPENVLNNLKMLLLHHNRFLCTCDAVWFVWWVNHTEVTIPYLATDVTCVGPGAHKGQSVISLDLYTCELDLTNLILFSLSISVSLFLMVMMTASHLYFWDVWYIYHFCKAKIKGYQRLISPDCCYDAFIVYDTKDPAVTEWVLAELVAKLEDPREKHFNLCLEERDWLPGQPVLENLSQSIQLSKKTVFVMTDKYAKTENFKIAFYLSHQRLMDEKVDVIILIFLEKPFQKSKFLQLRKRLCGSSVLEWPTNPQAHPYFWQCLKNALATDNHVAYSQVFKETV
Procedure, shortened: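 HEK293 cells stably expressing human TLR7 or TLR8, transiently transfected with SEAP reporter plasmid; medium replaced, SIMRA compounds added, 18 h incubation. Supernatant SEAP measured by QuantiBlue; expressed as fold increase in NF-κB activity over PBS control. Tabulated data at 50 μg/mL, representative of three independent experiments.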

[9] = target: T2, Toll-like receptor 9 (Mus musculus) (UniProt Q9EQU3); assay: Activation of mouse TLR9 expressed in HEK293 assessed as induction of NF-kappaB activity reporter gene assay; assay type: cell-based
T2 sequence (whole entry): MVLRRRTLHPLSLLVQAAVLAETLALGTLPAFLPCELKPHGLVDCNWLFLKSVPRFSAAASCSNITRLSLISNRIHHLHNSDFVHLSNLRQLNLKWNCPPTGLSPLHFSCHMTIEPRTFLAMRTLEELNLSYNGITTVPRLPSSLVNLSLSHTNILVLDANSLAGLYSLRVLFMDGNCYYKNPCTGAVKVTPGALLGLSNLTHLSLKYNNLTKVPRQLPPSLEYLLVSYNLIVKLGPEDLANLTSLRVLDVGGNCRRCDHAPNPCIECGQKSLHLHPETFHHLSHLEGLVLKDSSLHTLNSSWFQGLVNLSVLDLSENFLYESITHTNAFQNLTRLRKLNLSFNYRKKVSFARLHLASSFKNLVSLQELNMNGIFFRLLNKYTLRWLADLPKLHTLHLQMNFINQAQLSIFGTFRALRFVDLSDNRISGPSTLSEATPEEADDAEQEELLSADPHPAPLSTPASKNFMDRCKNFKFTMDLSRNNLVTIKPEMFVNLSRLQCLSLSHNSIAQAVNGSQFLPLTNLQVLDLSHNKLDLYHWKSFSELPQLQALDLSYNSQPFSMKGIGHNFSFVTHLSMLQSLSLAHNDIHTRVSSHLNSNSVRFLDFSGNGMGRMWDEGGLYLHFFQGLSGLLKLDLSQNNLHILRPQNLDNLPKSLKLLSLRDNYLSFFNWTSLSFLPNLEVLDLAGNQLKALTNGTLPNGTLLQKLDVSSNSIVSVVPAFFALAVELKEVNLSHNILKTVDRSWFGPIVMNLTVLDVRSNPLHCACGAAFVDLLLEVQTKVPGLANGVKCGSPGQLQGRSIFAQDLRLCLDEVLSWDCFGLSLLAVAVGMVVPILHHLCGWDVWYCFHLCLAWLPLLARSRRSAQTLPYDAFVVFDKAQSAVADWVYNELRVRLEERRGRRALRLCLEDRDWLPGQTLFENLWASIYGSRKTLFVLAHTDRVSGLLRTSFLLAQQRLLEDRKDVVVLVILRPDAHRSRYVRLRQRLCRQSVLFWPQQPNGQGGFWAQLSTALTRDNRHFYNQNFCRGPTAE

Homo sapiens [10] = species on record: Homo sapiens; assay: Immunostimulatory activity in human pDC assessed as induction of IP10 at 100 ug/ml after 24 hrs; assay type: functional; procedure, shortened: as §2
PBMC [11] = assay: Immunomodulatory activity in human PBMC assessed as induction of IL12 at 50 ug/ml after 24 hrs; assay type: functional, cell-based; procedure, shortened: as §1

Row | Compound | Activity (PBMC [1]) | Activity (Homo sapiens [2]) | Activity (Homo sapiens [3]) | Activity (PBMC [4]) | Activity (Homo sapiens [5]) | Activity (PBMC [6]) | Activity (PBMC [7]) | fold change (FC) [8] | Activity [9] | Activity (Homo sapiens [10]) | Activity (PBMC [11])
1 | Nc1ncnc2c1ncn2[C@@H]1O[C@H](CO)[C@@H](OP(=O)(S)OC[C@H]2O[C@@H](n3cnc4c(N)ncnc43)[C@H](O)[C@@H]2OP(=O)(S)OC[C@H]2O[C@@H](n3cnc4c(N)ncnc43)[C@H](O)[C@@H]2OP(=O)(S)OC[C@H]2O[C@@H](n3cnc4c(N)ncnc43)[C@H](O)[C@@H]2OP(=O)(S)OC[C@H]2O[C@@H](n3cnc4c(N)ncnc43)[C@H](O)[C@@H]2OP(=O)(S)OC[C@H]2O[C@@H](n3cnc4c(N)ncnc43)[C@H](O)[C@@H]2OP(=O)(S)OC[C@H]2O[C@@H](n3cnc4c(N)ncnc43)[C@H](O)[C@@H]2OP(=O)(S)OC[C@H]2O[C@@H](n3cnc4c(N)ncnc43)[C@H](O)[C@@H]2OP(=O)(S)OC[C@H]2O[C@@H](n3cnc4c(N)ncnc43)[C@H](O)[C@@H]2OP(=O)(S)OC[C@H]2O[C@@H](n3cnc4c(N)ncnc43)[C@H](O)[C@@H]2OP(=O)(S)OC[C@H]2O[C@@H](n3cnc4c(N)ncnc43)[C@H](O)[C@@H]2OP(=O)(S)OCC(O)COP(=O)(S)O[C@H]2[C@@H](O)[C@H](n3cnc4c(N)ncnc43)O[C@@H]2COP(=O)(S)O[C@H]2[C@@H](O)[C@H](n3cnc4c(N)ncnc43)O[C@@H]2COP(=O)(S)O[C@H]2[C@@H](O)[C@H](n3cnc4c(N)ncnc43)O[C@@H]2COP(=O)(S)O[C@H]2[C@@H](O)[C@H](n3cnc4c(N)ncnc43)O[C@@H]2COP(=O)(S)O[C@H]2[C@@H](O)[C@H](n3cnc4c(N)ncnc43)O[C@@H]2COP(=O)(S)O[C@H]2[C@@H](O)[C@H](n3cnc4c(N)ncnc43)O[C@@H]2COP(=O)(S)O[C@H]2[C@@H](O)[C@H](n3cnc4c(N)ncnc43)O[C@@H]2COP(=O)(S)O[C@H]2[C@@H](O)[C@H](n3cnc4c(N)ncnc43)O[C@@H]2COP(=O)(S)O[C@H]2[C@@H](O)[C@H](n3cnc4c(N)ncnc43)O[C@@H]2COP(=O)(S)O[C@H]2[C@@H](O)[C@H](n3cnc4c(N)ncnc43)O[C@@H]2COP(=O)(S)O[C@H]2[C@@H](O)[C@H](n3cnc4c(N)ncnc43)O[C@@H]2CO)[C@H]1O (some centres not stated) | 12 pg/mL | inactive | inactive | 724 pg/mL | inactive | 28 pg/mL | 1.6 pg/mL | 0.3 | inactive | inactive | 138 pg/mL
2 | Nc1ccn([C@@H]2O[C@H](COP(=O)(S)O[C@H]3[C@@H](O)[C@H](n4cnc5c(N)ncnc54)O[C@@H]3COP(=O)(S)O[C@H]3[C@@H](O)[C@H](n4ccc5c(=O)[nH]c(N)nc54)O[C@@H]3COP(=O)(S)O[C@H]3[C@@H](O)[C@H](n4ccc(=O)[nH]c4=O)O[C@@H]3COP(=O)(S)O[C@H]3[C@@H](O)[C@H](n4ccc(=O)[nH]c4=O)O[C@@H]3COP(=O)(S)O[C@H]3[C@@H](O)[C@H](n4cnc5c(N)ncnc54)O[C@@H]3COP(=O)(S)O[C@H]3[C@@H](O)[C@H](n4cnc5c(N)ncnc54)O[C@@H]3CO)[C@@H](OP(=O)(S)OC[C@H]3O[C@@H](n4ccc5c(=O)[nH]c(N)nc54)[C@H](O)[C@@H]3OP(=O)(S)OC[C@H]3O[C@@H](n4ccc(N)nc4=O)[C@H](O)[C@@H]3OP(=O)(S)OC[C@H]3O[C@@H](n4ccc(=O)[nH]c4=O)[C@H](O)[C@@H]3OP(=O)(S)OC[C@H]3O[C@@H](n4ccc(=O)[nH]c4=O)[C@H](O)[C@@H]3OP(=O)(S)OCC(O)COP(=O)(S)O[C@H]3[C@@H](O)[C@H](n4ccc(=O)[nH]c4=O)O[C@@H]3COP(=O)(S)O[C@H]3[C@@H](O)[C@H](n4ccc(=O)[nH]c4=O)O[C@@H]3COP(=O)(S)O[C@H]3[C@@H](O)[C@H](n4ccc(N)nc4=O)O[C@@H]3COP(=O)(S)O[C@H]3[C@@H](O)[C@H](n4ccc5c(=O)[nH]c(N)nc54)O[C@@H]3COP(=O)(S)O[C@H]3[C@@H](O)[C@H](n4ccc(N)nc4=O)O[C@@H]3COP(=O)(S)O[C@H]3[C@@H](O)[C@H](n4cnc5c(N)ncnc54)O[C@@H]3COP(=O)(S)O[C@H]3[C@@H](O)[C@H](n4ccc5c(=O)[nH]c(N)nc54)O[C@@H]3COP(=O)(S)O[C@H]3[C@@H](O)[C@H](n4ccc(=O)[nH]c4=O)O[C@@H]3COP(=O)(S)O[C@H]3[C@@H](O)[C@H](n4ccc(=O)[nH]c4=O)O[C@@H]3COP(=O)(S)O[C@H]3[C@@H](O)[C@H](n4cnc5c(N)ncnc54)O[C@@H]3COP(=O)(S)O[C@H]3[C@@H](O)[C@H](n4cnc5c(N)ncnc54)O[C@@H]3CO)[C@H]2O)c(=O)n1 (some centres not stated) | 1750 pg/mL | Active | Active | 49600 pg/mL | Active | 117 pg/mL | 8.8 pg/mL | 20.9 | inactive | Active | 320 pg/mL
